Laboratory results: the EternaBench riboswitch data

Tested on: MS2 coat protein
Test: apparent Kd, MS2 coat protein; higher = weaker binding; RNA-MaP array; FMN 200 µM where present
Method in brief: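 Designs were transcribed by stalled E. coli RNA polymerase on Illumina sequencing-chip clusters. They were titrated with SNAP-549-labelled MS2 coat protein from 0.7 or 1.5 nM, doubling to 3 µM, without and then with constant ligand. Buffer: 100 mM Tris-HCl pH 7.5, 80 mM KCl, 4 mM MgCl2, BSA, DTT, yeast tRNA, Tween-20. Green signal was normalised to red-channel RNA signal and control-cluster median Fmax. Apparent Kd is the median of filtered per-cluster binding-curve fits.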

[1] = designed as: OFF switch for flavin mononucleotide, no ligand
[2] = ligand present: flavin mononucleotide, designed as: OFF switch for flavin mononucleotide
[3] = ligand present: flavin mononucleotide, designed as: ON switch for flavin mononucleotide
[4] = designed as: ON switch for flavin mononucleotide, no ligand

Sequence | apparent Kd [1] [nM] | apparent Kd [2] [nM] | apparent Kd [3] [nM] | apparent Kd [4] [nM]
UGAUAAUACGUCAGGAUAUGCGUCAUAGAGAAGUGGUAGAAGGGACAUGAGGAUCACCCAUGUUUUGGGUUAUA | 132 | 93.5 | – | –
GACUGGGCAGGAUAUACAUGAGGAUCACCCAUGUGUCUGCGUCAGGCACGUGUAGACGGUAGAAGGGCCUACAC | 11.6 | 13.6 | – | –
UGUUGUGAACAGAACAUGAGGAUCACCCAUGUGCACUCGUGUAAGGAUAUACAAUCGUAUGGAAAGUAGAAGGUACUAAUUAUG | – | – | 120 | –
GCGAUUUUGUAAGGAUAUACACGAGUUUCAAGUGUAGAAGGUACUUACAUGAGGAUCACCCAUGUAUACAUGGAUAAUAGUCGC | – | – | 84.2 | 548
AGUAAUUACGAAGGAUAUGCGCUCCUCGGGCUCGCAGAAGGUCGUACAUGAGGAUCACCCAUGUGUGAUCGCUCAUAGCCGCAA | 93.2 | 41.4 | – | –
UAGGAGUCAGGAUAUGCGAGAGAUGGAAGUAAGGGAUGAGAGCAGAAGGGACAUGAGGAUCACCCAUGUAAGGA | 39.7 | 37.8 | – | –
AGCACGGGAUUGGAGGAUAUGUUGUUUGCAACAUGAGGAUCACCCAUGUCUGAGGCUGAAAAGCAGCAGAAGGCCGAUACAACCA | – | – | 71.5 | 347
AAGGACUGUAAUAAUGUAGAAAUACAUGAGGAUCACCCAUGUAAGGAUAUCGUCAGGAAUACUGACGAGAAGGUACAUCAGUCC | – | 25.8 | – | –
AGAUAACAUGUAGGAUAUCGAGGCCUGAGGCCUCGAGAAGGACAUGAGGAUCACCCAUGUUUGCCGAGCAUGGAAUCCCGCACU | 58.6 | 425 | – | –
GGAGCUACAACCGACGGAUAGAUGCAGGAUAUGCUCACAUGAGGAUCACCCAUGUGCUGAAACUGGCAGAAGGGUAUCACCGCC | – | – | 4.59 | 7.83
CCUAAACAUGAGGAUCACCCAUGUGAGGAUAUGAUGCGAAUAAAGAAAGAAGAAAGCAUCAGAAGGCACAUAGG | 173 | 270 | – | –
AUGUUACAUGAGGAUCACCCAUGUGAGGAUAUGUGUACCGGUAAAAAAGUGUUUGGCCACAGAAGGCAUUUGGG | 44.5 | 84.5 | – | –
GUCUUCCUAGGAUAUACAUGAGGAUCACCCAUGUAAAGUUUCGUCAAAGGAUAAUCGAGUAGAAGGAGGUGGAU | 15 | 17.2 | – | –
GCACGGUAUGUAGGAUAUGCAUAGCAUUGCUAUGCAGAAGGACAUGAGGAUCACCCAUGUAUGUAUUCCAUACAAUUCCCGUGC | 5.41 | 5.82 | – | –
UGGACGACCCGAGGAUAUCAAAGGCCCGGGUAAGUUCCUCAGACAUGAGGAUCACCCAUGUUAAAUGAGAAGGCGGGUAGCCGA | 203 | 268 | – | –
GCGAUGAUCGAGAAGGCCACUACAUGAGGAUCACCCAUGUCGUGGUGUAUUGGAGGAUAUCGAUCGGCGUCUUAUGAGGACAUG | 5.02 | 8.26 | – | –
UGAUACUGAGAGAAGGUUCAAACUACAUAUUGCAUACAUGAGGAUCACCCAUGUUGGUGAAUAAGAAAGGAUAUUUUACUAUAU | 47 | 32.8 | – | –
GUGUUUGAUGAGGAUAUCGCUGUGGGUACACAGCGAGAAGGCAUUACAUGAGGAUCACCCAUGUAGUGUGGGUU | 24 | 105 | – | –
GACAUACAUGAGGAUCACCCAUGUUCAGACGGGCAAGGAUAUGUGUGGAAACCAUACUAUACAGAAGGUGUCUGUC | – | – | 17.6 | 26.5
AGAGUGACAGGAUAUUGGAUUCCUAACAUGAGGAUCACCCAUGUAGUACGGUACUACUGUCAAGAAGGGUCACUCU | 75.8 | 68.8 | – | –
CUUUUGUGAGGAUAUUAGUAGUAAAUAAAUAUAAUUACUACUGAGAAGGCACAUGAGGAUCACCCAUGUUCCUC | 34.1 | 186 | – | –
CAAUUGGCACAGAAGGGUGACAUGAGGAUCACCCAUGUAGCGUGGUACUCAGGAGGAACCACGCCACAGGAUAUGUGCGGGCAC | – | – | 38.8 | 30.3
ACGUGACGGAGCGCGAGUGGACGGAGAAGGCAGACAUGAGGAUCACCCAUGUGAGCCUGCUAUUCUGAGGAUAUCCGUCCGCAC | 32.5 | 203 | – | –
GGACCACAUCAGGAUAUGACUAGCUUCGGCUAGUCAGAAGGGAUGACAUGAGGAUCACCCAUGUGAUCAGGUCC | 77.5 | 127 | – | –
CGUUGAUGAGGAUAUCGAUGUUAGUACAUGAGGAUCACCCAUGUUAUCCAAGUGUCGGAUCGAGAAGGUAUUGGAC | 320 | 306 | – | –
CCGCAAAUGGAGGAUAUCGUAUCGGAUACGAUACGAGAAGGCUAAACAUGAGGAUCACCCAUGUGUCCUAGCGG | 14 | 15.5 | – | –
GGAUCCAACACAGGAUAUGCUGGACUUUGUCCAGCAGAAGGGUGAAGAACAUGAGGAUCACCCAUGUGGAUCCAUACAUUUAAU | – | – | 15.7 | 254
GUGGUACAUGAGGAUCACCCAUGUGUGGGCGCGUGAGGAUAUGUCCGUACCUGGCGUACGAUAGAAGGCAUGGUGC | – | – | 34.6 | 73.9
